For one series, the system named is Mus musculus. Description: Toxicity in human MCF7 cells xenografted in NIH-3 mouse assessed as changed in body weight at 16 mg/kg, po for 29 days relative to control. It counts as organism-based. More on the design: dose 16 mg/kg, route oral. The note with it: in vivo, 696 h. On the technique in general: Xenograft models place foreign cells or tissue in a host animal.

Series [1] deals with MDA-MB-231. Description: Cell cycle arrest in human […] cells assessed as accumulation at subG1 phase at 7.5 uM by propidium iodide staining by FACS analysis (reference value: 0.3%). The format is functional. Background: A flow cytometer gives signals particle by particle.
Series [2] deals with MDA-MB-231. Description: Cell cycle arrest in human […] cells assessed as accumulation at G1 phase at 2.5 uM by propidium iodide staining by FACS analysis (reference value: 63.74%). The format is functional.
Series [3] has as its system MDA-MB-231. In words: Antiproliferative activity against human ER-positive MDA-MB-231 cells after 72 hrs by MTT assay. It counts as functional, cell-based. Particulars: MDA-MB-231, 72 h.
Series [4] deals with MCF7. In words: Cell cycle arrest in human […] cells assessed as accumulation at G2 phase at 2.5 uM by propidium iodide staining by FACS analysis (reference value: 10.96%). It counts as functional.
For a further series, the system named is Vero. Description: Antiproliferative activity against african green monkey Vero cells after 24 hrs by MTT assay. It counts as functional, cell-based. Particulars: Chlorocebus sabaeus. The procedure, abridged:
(§1)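 MTT viability: cells seeded at 1×10^4 per well in DMEM with 10% FBS, left to adhere overnight, then serum-starved 4 h. Compounds were given at a range of doses, with 0.1% DMSO vehicle as control. EC50 was taken from dose-response curves spanning 100nM-50µM. Data are mean ± SEM from at least three independent experiments.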
Background: Formazan colour is commonly taken as a measure of viable cells.

A short description of series [5]: Antiproliferative activity against human COLO205 cells after 24 hrs by MTT assay. It counts as functional, cell-based. Particulars: COLO 205, 24 h. The procedure, abridged: as §1
In series [6] the test system is MDA-MB-231. In words: Cell cycle arrest in human […] cells assessed as accumulation at G1 phase at 7.5 uM by propidium iodide staining by FACS analysis (reference value: 63.74%). The format is functional.
A short description of series [7]: Antiproliferative activity against mouse NIH/3T3 cells after 24 hrs by MTT assay. It counts as functional, cell-based. The note with it: NIH3T3, 24 h. The method in brief:
as §1

A short description of series [8]: Antiproliferative activity against human DLD1 cells after 24 hrs by MTT assay. It counts as functional, cell-based. The note with it: DLD-1, 24 h. The procedure, abridged:
as §1

For series [9], the system named is MDA-MB-231. Description: Cell cycle arrest in human […] cells assessed as accumulation at S phase at 7.5 uM by propidium iodide staining by FACS analysis (reference value: 13.72%). It counts as functional.
Series [10] deals with MCF7. In words: Cell cycle arrest in human […] cells assessed as accumulation at G2 phase at 7.5 uM by propidium iodide staining by FACS analysis (reference value: 10.96%). The format is functional.
The subject of series [11] is MCF7. Description: Antitumor activity against human MCF7 cells xenografted in NIH-3 mouse assessed as large area of stroma/deletion of epithelial cells at 16 mg/kg, po for 25 days. The format is functional, organism-based. More on the design: dose 16 mg/kg.
Series [12] concerns the target Platelet-derived growth factor receptor beta (Homo sapiens) (UniProt P09619). In words: Inhibition of PDGFRbeta (unknown origin) at 10 uM. The method in brief:
(§2)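 Cell-free kinase profiling was run as a standard 33P-ATP-based in vitro kinase assay.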

For series [13], the target named is Focal adhesion kinase 1 (Homo sapiens) (UniProt Q05397). Description: Inhibition of EGF-induced FAK phosphorylation at Tyr397 in human MDA-MB-231 cells at 1 uM by ELISA. The format is cell-based.
Focal adhesion kinase 1 (Homo sapiens), sequence (Q05397 2-1052 limits assumed): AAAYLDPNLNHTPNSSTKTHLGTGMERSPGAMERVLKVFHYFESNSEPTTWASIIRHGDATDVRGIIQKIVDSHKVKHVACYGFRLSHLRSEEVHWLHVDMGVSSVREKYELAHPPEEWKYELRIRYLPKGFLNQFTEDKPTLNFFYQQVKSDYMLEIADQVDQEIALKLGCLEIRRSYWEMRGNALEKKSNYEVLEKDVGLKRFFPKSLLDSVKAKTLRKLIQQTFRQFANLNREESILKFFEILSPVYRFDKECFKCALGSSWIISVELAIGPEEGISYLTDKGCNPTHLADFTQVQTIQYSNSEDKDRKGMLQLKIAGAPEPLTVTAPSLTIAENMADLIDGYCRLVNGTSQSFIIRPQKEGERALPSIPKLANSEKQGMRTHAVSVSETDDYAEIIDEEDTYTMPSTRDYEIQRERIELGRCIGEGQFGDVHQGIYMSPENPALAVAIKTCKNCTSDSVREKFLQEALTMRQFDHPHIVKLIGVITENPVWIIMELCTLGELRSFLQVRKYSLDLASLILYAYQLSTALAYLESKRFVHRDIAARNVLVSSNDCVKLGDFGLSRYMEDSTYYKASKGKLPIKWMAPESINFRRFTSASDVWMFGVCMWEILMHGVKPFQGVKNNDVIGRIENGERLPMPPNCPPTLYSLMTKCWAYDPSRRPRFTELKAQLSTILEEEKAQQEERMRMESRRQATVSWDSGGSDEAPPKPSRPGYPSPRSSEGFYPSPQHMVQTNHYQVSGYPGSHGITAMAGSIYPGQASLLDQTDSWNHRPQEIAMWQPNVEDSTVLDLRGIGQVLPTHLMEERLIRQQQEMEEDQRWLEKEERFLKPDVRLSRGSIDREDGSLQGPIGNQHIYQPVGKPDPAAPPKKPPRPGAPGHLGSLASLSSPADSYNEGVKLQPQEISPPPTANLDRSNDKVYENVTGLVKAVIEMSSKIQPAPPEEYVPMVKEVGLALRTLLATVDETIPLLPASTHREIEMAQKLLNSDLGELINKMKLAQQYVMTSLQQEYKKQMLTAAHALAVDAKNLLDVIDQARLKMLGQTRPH
Series [14] has as its system MCF7. In words: Induction of apoptosis in human […] cells assessed as loss of mitochondrial membrane potential at 5 uM after 24 hrs by JC-1 staining based flow cytometry. The format is functional, cell-based. The method in brief:
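Cells given 5μM compound for 24 h, trypsinized, stained with JC-1 (1μg/ml) in medium 15 min at 37°C, PBS-washed, analysed by flow cytometry on FL1 and FL2 channels.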

Series [15] deals with MCF7. Description: Antiinvasion activity in human MCF7 cells assessed as inhibition of FBS-induced cell invaded to matrigel coated invasion chamber at 1 uM after 24 hrs by Transwell invasion assay. The format is functional, cell-based.
The target in series [16] is Epidermal growth factor receptor (Homo sapiens) (UniProt P00533). In words: Inhibition of EGF-induced EGFR phosphorylation at Tyr845 in human MCF7 cells at 1 uM by ELISA. The format is cell-based.
The subject of series [17] is MCF7. Description: Inhibition of IGF1 expression in human MCF7 cells at 5 uM by ELISA. The format is functional, cell-based.
In series [18] the test system is MCF7. In words: Antiproliferative activity against human […] cells at 2.5 to 7.5 uM by annexin V-FITC/propidium iodide staining-based flow cytometric analysis. It counts as functional, cell-based.
Series [19] deals with MDA-MB-231. In words: Inhibition of VEGF expression in human MDA-MB-231 cells at 5 uM by ELISA. The format is functional, cell-based.
The target of series [20] is Mitogen-activated protein kinase; ERK1/ERK2 (Homo sapiens) (UniProt P27361+P28482). Description: Inhibition of EGF-induced ERK1/2 phosphorylation in human MCF7 cells at 1 uM by ELISA. The format is cell-based.
Mitogen-activated protein kinase; ERK1/ERK2 (Homo sapiens), sequence (P27361 whole entry, looked up): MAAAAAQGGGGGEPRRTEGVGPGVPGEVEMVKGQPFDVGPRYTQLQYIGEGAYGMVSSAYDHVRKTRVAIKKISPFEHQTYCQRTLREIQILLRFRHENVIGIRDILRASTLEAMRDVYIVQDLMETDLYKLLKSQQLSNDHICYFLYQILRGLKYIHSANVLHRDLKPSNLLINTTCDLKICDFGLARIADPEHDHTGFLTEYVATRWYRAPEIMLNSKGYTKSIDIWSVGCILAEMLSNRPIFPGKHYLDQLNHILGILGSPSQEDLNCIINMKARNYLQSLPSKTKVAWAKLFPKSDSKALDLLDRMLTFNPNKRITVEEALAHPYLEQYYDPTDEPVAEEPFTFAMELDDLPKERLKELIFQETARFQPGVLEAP
Mitogen-activated protein kinase; ERK1/ERK2 (Homo sapiens), sequence (P28482 whole entry, looked up): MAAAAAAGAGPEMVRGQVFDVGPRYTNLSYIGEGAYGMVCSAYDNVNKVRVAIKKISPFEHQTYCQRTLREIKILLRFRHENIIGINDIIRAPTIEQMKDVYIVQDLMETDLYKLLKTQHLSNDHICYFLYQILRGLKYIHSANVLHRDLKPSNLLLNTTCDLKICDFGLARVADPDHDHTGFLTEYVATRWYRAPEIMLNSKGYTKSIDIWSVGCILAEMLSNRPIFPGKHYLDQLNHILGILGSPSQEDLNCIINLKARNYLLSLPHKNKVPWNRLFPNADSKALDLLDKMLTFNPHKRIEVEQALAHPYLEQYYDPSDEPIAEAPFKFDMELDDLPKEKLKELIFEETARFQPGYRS
Series [21] has as its system MDA-MB-231. Description: Induction of apoptosis in human […] cells assessed as caspase 8 activation at 2.5 to 7.5 uM by Caspase-Glo assay. It counts as functional, cell-based. The procedure, abridged:
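Caspase-8, -9 and -3 activities measured with Caspase-Glo 8, 9 and 3 kits; mean ± SEM from three independent experiments.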

Series [22] relates to MDA-MB-231. In words: Effect on intracellular calcium level in human MDA-MB-231 cells at 1 to 25 uM by flow cytometry. The format is functional, cell-based. The method in brief: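 Trypsinized cells washed in PBS (pH 7.4), loaded with Fluo-4AM 45 min in HBSS, washed and resuspended in calcium-free HBSS; baseline fluorescence read 2 min by flow cytometry, then 7 min after compound addition.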

The target of series [23] is Angiopoietin-1 receptor (Homo sapiens) (UniProt Q02763). In words: Inhibition of Tie2 (unknown origin) at 10 uM. The procedure, abridged: as §2
Angiopoietin-1 receptor (Homo sapiens), sequence (Q02763 whole entry): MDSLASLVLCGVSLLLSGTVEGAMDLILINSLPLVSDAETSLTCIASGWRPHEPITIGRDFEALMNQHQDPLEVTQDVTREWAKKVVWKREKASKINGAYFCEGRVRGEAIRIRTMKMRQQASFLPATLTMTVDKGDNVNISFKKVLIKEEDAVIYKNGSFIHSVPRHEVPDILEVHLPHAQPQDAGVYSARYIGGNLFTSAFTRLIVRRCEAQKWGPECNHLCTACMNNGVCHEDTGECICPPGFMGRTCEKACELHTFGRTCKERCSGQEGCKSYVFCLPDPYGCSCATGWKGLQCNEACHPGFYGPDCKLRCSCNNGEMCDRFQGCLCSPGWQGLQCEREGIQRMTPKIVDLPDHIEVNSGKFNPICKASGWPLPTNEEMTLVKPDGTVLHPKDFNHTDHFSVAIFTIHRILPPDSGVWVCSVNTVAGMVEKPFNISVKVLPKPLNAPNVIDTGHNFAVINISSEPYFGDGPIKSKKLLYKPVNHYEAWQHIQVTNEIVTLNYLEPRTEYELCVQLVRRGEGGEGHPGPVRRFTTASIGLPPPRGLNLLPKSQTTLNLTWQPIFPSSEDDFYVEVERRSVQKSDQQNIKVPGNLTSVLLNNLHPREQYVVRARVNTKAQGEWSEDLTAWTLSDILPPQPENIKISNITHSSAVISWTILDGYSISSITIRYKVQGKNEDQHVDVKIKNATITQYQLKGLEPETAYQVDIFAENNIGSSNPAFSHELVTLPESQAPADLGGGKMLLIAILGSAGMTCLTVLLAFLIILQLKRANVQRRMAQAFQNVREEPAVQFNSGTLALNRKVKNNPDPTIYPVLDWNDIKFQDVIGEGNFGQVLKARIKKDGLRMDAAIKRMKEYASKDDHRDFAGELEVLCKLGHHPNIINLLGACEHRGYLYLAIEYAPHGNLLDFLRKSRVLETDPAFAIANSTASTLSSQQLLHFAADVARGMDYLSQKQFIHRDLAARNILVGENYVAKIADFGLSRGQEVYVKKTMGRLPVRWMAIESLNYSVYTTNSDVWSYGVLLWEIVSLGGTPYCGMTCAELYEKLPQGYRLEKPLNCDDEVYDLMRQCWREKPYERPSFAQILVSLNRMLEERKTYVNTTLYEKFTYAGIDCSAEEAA
The subject of series [24] is MDA-MB-231. In words: Inhibition of IGF1 expression in human MDA-MB-231 cells at 5 uM by ELISA. It counts as functional, cell-based.
Series [25] addresses Transforming growth factor beta-1 proprotein (Homo sapiens) (UniProt P01137). Description: Inhibition of TGFbeta1 (unknown origin) at 10 uM.
Series [26] has as its target Induced myeloid leukemia cell differentiation protein Mcl-1 (Homo sapiens) (UniProt Q07820). Description: Inhibition of EGF-induced phosphorylated Mcl1 in human MDA-MB-231 cells at 1 uM by ELISA. The format is cell-based.
For series [27], the target named is ETS domain-containing protein Elk-1 (Homo sapiens) (UniProt P19419). Description: Inhibition of EGF-induced phosphorylated ELK1 in human MDA-MB-231 cells at 1 uM by ELISA. The format is cell-based.
ETS domain-containing protein Elk-1 (Homo sapiens), sequence (P19419 whole entry, the tested form may be a part): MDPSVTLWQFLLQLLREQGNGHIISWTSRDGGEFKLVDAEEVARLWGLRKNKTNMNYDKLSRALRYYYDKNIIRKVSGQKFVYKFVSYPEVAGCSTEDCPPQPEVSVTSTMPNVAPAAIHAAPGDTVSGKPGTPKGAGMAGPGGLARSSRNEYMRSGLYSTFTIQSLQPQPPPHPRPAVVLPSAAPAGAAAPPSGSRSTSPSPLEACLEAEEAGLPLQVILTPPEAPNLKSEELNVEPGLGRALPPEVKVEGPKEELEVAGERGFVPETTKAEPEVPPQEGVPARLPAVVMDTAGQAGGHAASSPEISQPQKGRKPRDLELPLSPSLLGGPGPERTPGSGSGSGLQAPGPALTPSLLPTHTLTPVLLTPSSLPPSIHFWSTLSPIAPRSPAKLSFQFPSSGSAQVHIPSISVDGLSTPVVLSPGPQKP
For series [28] the target is unchanged. In words: Inhibition of basal level ELK1 phosphorylation in human MDA-MB-231 cells at 1 uM by ELISA. It counts as cell-based.
The target of series [29] is Phosphodiesterase 3 (Homo sapiens) (UniProt Q14432+Q13370). Description: Inhibition of PDE3 CAT (unknown origin) activity at 1 to 10 uM. The format is protein assay. The method in brief:
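Recombinant PDE isoform activity was read by fluorescence polarization. A binding reagent complexes with the nucleotide monophosphate that the phosphodiesterase generates from cAMP/cGMP, and this raises the polarization of the labelled substrate. Reference standards were PDE1A3 10µM IBMX, PDE2A3 1nM BAY 60-7550, PDE3CAT 1µM cilostazol, PDE4CAT rolipram, PDE5CAT 0.1µM sildenafil, PDE7A […], PDE8A1 10µM BRL-50481, PDE9A1 1µM SB 36216 and PDE11A1 dipyridamole.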

This is an account of results in ChEMBL document CHEMBL3352791, “Thioaryl naphthylmethanone oxime ether analogs as novel anticancer agents” (J Med Chem, 2014).

SMILES strings stand for the structures. Activity calls are given as the source filed them. The calls are words filed in the database; no cut-off is given here.

Induced myeloid leukemia cell differentiation protein Mcl-1 (Homo sapiens), sequence (Q07820 whole entry, the tested form may be a part): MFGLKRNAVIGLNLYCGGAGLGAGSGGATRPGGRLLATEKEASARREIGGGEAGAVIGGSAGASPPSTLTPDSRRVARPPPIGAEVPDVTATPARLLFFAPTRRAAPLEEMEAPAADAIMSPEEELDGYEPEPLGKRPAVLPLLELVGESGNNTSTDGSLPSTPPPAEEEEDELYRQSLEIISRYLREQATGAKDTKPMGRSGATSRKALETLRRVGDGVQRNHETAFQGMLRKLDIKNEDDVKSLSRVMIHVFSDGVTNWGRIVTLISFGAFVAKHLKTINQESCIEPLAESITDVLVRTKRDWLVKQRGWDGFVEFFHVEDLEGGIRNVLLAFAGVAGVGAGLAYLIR
Transforming growth factor beta-1 proprotein (Homo sapiens), sequence (P01137 279-390 limits assumed): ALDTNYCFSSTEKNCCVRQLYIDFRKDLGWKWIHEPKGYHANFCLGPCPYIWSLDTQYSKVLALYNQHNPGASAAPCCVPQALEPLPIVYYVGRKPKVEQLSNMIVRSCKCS
Platelet-derived growth factor receptor beta (Homo sapiens), sequence (P09619 whole entry): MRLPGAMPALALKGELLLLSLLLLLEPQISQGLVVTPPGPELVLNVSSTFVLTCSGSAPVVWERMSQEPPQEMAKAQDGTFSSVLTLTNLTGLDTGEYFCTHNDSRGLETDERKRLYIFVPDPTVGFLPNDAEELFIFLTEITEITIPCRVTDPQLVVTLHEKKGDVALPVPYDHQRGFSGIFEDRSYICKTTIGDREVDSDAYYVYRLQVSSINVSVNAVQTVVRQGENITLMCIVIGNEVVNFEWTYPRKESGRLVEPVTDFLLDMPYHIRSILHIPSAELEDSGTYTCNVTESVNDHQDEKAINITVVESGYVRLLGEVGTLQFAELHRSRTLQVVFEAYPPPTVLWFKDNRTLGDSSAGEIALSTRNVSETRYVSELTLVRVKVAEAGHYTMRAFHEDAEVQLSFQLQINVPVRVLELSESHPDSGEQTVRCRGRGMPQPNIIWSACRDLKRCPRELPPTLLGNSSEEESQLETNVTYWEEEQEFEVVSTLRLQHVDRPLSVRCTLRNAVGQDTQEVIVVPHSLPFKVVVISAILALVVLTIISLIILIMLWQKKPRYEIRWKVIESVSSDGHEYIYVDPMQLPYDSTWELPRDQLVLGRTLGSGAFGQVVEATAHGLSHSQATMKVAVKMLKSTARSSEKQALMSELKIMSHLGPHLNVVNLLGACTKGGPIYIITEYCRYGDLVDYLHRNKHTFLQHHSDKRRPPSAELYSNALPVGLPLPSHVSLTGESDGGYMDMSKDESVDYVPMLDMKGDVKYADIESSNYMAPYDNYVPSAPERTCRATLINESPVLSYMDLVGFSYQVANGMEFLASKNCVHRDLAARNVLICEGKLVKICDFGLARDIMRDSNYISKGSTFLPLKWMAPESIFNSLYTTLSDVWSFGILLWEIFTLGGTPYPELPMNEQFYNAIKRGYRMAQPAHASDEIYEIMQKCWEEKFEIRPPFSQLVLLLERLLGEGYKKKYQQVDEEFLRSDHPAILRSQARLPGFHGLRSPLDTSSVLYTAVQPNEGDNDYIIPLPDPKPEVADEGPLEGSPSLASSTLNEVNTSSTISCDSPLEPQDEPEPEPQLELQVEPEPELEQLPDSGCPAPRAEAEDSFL

Take `CCN(CC)CCO/N=C(\c1ccc(SC)cc1)c1cccc2ccccc12.O=C(O)C(=O)O`: the Activity entry was “Non-toxic” in the series on Mus musculus; 0.8% with MDA-MB-231 [1]; 80.13% with MDA-MB-231 [2]; 12.46% in the series with MCF7 [4]; 91.17% in the series on MDA-MB-231 [6]; 2.74% with MDA-MB-231 [9]. The Activity in the series with MCF7 [10] is on record as 13.98%. In addition, the EC50 (commonly the concentration giving half of the maximal effect) in the series on MDA-MB-231 [3] amounted to 1 µM; in series [5] it was 4.2 µM; in series [8] it was 15.6 µM. Further, the results for the IC50 (with Vero; in [7]) were over 25 µM and over 20 µM, respectively.

On to `CCN(CC)CCO/N=C(\c1ccc(SC)cc1)c1cccc2ccccc12`, for which the outcome in the series on MCF7 [11], in the series on MCF7 [14], in the series on MCF7 [15], with MCF7 [18] and in the series with MDA-MB-231 [21] was Active. Besides, the inhibition entry (in series [12]; with MCF7 [17]; in the series on MDA-MB-231 [19]; in series [23]; in the series with MDA-MB-231 [24]; in series [25]) was “inactive” in each case. In series [29], the inhibition result was “inactive”. Besides, the inhibition result in [13], in series [16], in series [20], in series [26], in series [27] and in series [28] was “Active” throughout. Besides, the result in the series with MDA-MB-231 [22] was inactive.
